# In ChEMBL document CHEMBL3286193, “Discovery of a series of 2,5-diaminopyrimidine covalent irreversible inhibitors of Bruton's tyrosine kinase with in vivo antitumor activity” (J Med Chem, 2014):
# Calls of active or inactive are those of the source. No cut-off for these calls is given here.
# What was measured:
# [1] = molecular target: Receptor tyrosine-protein kinase erbB-4 (Homo sapiens, UniProt Q15303); experiment: Inhibition of HER4 (unknown origin) after 1 hr by HTRF assay
# Outline: (§1)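 Recombinant kinases tested by HTRF KinEase protocol. Enzyme preincubated with inhibitor for a fixed 10 min. IC50 values are means of duplicates.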
# [2] = Cytotoxicity against human DOHH2 cells assessed as growth inhibition after 72 hrs by CellTiter-Glo luminescent cell viability assay; assay type: functional, DOHH-2; conditions: Homo sapiens, DOHH-2, 72 h
# Outline: (§2)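 Lymphoma cells seeded at 5000 cells/well, incubated 24 h, then exposed to compounds for 72 h. Viability read by CellTiter-Glo luminescence. GI50 from dose−response curves, mean of two or three independent experiments in triplicate.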
# [3] = molecular target: Tyrosine-protein kinase TXK (Homo sapiens, UniProt P42681); experiment: Inhibition of Rlk (unknown origin) after 1 hr by HTRF assay; outline: as §1
# [4] = Stability of the compound in FaSSIF assessed as compound remaining at 1 uM measured at 24 hrs by LC-MS analysis; assay type: ADME; conditions: read-out: Stability
# Outline: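 Compound solutions in FaSSIF shaken at 350 rpm at 37 °C. Samples taken at 2, 6, 10 and 24 h and quantified by LC−MS as % remaining.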
# [5] = molecular target: T1, Tyrosine-protein kinase BTK (Homo sapiens, UniProt Q06187); experiment: Inhibition of Btk in human Ramos cells assessed as inhibition of PLC-gamma2 phosphorylation at Tyr1217 after 1 hr by Western blot analysis; assay type: cell-based
# [6] = molecular target: T1, Tyrosine-protein kinase BTK; experiment: Binding affinity to Btk kinase domain (387 to 659) (unknown origin) assessed as compound-protein covalent adduct formation at 1:3 protein to compound molar ratio at 4 degC after 1 hr by LC-MS analysis
# Outline: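 Btk kinase domain (residues 387−659, MW 32136) incubated with 3 equiv of compound at 4 °C for 1 h. Mass spectrometry of the intact protein checked for mass peak shift consistent with 1-to-1 protein−compound adducts.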
# [7] = Half life in mouse liver microsomes by LC-MS/MS analysis; assay type: ADME
# Outline: (§3)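 Liver microsomes incubated with compound and NADPH at 37 °C. Samples taken at several time points, centrifuged, and supernatants analyzed by LC−MS/MS. t1/2 and CL calculated by first-order kinetics. Testosterone, propranolol and clozapine served as positive controls.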
# [8] = molecular target: Epidermal growth factor receptor (Homo sapiens, UniProt P00533); experiment: Inhibition of EGFR (unknown origin) after 1 hr by HTRF assay
# Outline: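 Commercial recombinant kinase, assayed in the HTRF KinEase format following the kit protocol. Enzyme and inhibitor were preincubated for a fixed 10 min before the reaction.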
# [9] = molecular target: Tyrosine-protein kinase ITK/TSK (Homo sapiens, UniProt Q08881); experiment: Inhibition of Itk (unknown origin) after 1 hr by HTRF assay; outline: as §1
# [10] = molecular target: Tyrosine-protein kinase Blk (Homo sapiens, UniProt P51451); experiment: Inhibition of Blk (unknown origin) after 1 hr by HTRF assay; outline: as §1
# [11] = Half life in ICR mouse at 1 mg/kg, iv by LC-MS analysis; assay type: ADME, organism-based; design: dose 1 mg/kg, route intravenous; conditions: in vivo
# Outline: (§4)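 ICR mice (n = 3) given a single intravenous injection at 1 mg/kg. Blood sampled at various time points and analyzed by LC−MS to derive t1/2, CL and Vss.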
# [12] = molecular target: T1, Tyrosine-protein kinase BTK; experiment: Irreversible inhibition of Btk phosphorylation at Tyr551 in human Ramos cells at 1 uM incubated for 1 hr followed by compound washout with fresh media measured after 2 hrs by Western blot analysis; assay type: cell-based
# Outline: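 Ramos cells (5 × 10⁵) seeded overnight, treated with compound 1 h, then washed out with fresh media for 2 h. Cells stimulated with goat anti-human IgM for 3−5 min, lysed by boiling in SDS buffer, and Btk Tyr551 phosphorylation assessed by Western blot.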
# [13] = Solubility of the compound in FaSSIF; assay type: ADME
# [14] = molecular target: T1, Tyrosine-protein kinase BTK; experiment: Inhibition of Btk phosphorylation at Tyr551 in human Ramos cells after 1 hr by Western blot analysis; assay type: cell-based
# [15] = test system: WSU-NHL; experiment: Cytotoxicity against human WSU-NHL cells assessed as growth inhibition after 72 hrs by CellTiter-Glo luminescent cell viability assay; assay type: functional; outline: as §2
# [16] = Clearance in mouse liver microsomes by LC-MS/MS analysis; assay type: ADME; conditions: read-out: CLH; outline: as §3
# [17] = Cytotoxicity against human Pfeiffer cells assessed as growth inhibition after 72 hrs by CellTiter-Glo luminescent cell viability assay; assay type: functional; conditions: Homo sapiens, Pfeiffer, 72 h; outline: as §2
# [18] = Cytotoxicity against human SU-DHL6 cells assessed as growth inhibition after 72 hrs by CellTiter-Glo luminescent cell viability assay; assay type: functional, SU-DHL-6; conditions: Homo sapiens, SU-DHL-6, 72 h; outline: as §2
# [19] = Volume of distribution at steady state in ICR mouse at 1 mg/kg, iv by LC-MS analysis; assay type: ADME, organism-based; design: dose 1 mg/kg, route intravenous; conditions: in vivo, read-out: Vdss; outline: as §4
# [20] = Clearance in ICR mouse at 1 mg/kg, iv by LC-MS analysis; assay type: ADME, organism-based; design: dose 1 mg/kg, route intravenous; conditions: in vivo; outline: as §4
# [21] = molecular target: Tyrosine-protein kinase Tec (Homo sapiens, UniProt P42680); experiment: Inhibition of Tec (unknown origin) after 1 hr by HTRF assay; outline: as §1
# [22] = molecular target: T1, Tyrosine-protein kinase BTK; experiment: Inhibition of Btk (unknown origin) after 1 hr by HTRF assay; outline: as §1
# [23] = test system: Liver microsomes (Mus musculus); experiment: Clearance in mouse liver microsomes by LC-MS/MS analysis
# [24] = molecular target: Tyrosine-protein kinase JAK3 (Homo sapiens, UniProt P52333); experiment: Inhibition of Jak3 (unknown origin) after 1 hr by HTRF assay; outline: as §1
# [25] = molecular target: Receptor tyrosine-protein kinase erbB-2 (Homo sapiens, UniProt P04626); experiment: Inhibition of HER2 (unknown origin) after 1 hr by HTRF assay; outline: as §1
# [26] = molecular target: Cytoplasmic tyrosine-protein kinase BMX (Homo sapiens, UniProt P51813); experiment: Inhibition of Bmx (unknown origin) after 1 hr by HTRF assay; outline: as §1
# T1 sequence (Q06187 whole entry, the tested form may be a part): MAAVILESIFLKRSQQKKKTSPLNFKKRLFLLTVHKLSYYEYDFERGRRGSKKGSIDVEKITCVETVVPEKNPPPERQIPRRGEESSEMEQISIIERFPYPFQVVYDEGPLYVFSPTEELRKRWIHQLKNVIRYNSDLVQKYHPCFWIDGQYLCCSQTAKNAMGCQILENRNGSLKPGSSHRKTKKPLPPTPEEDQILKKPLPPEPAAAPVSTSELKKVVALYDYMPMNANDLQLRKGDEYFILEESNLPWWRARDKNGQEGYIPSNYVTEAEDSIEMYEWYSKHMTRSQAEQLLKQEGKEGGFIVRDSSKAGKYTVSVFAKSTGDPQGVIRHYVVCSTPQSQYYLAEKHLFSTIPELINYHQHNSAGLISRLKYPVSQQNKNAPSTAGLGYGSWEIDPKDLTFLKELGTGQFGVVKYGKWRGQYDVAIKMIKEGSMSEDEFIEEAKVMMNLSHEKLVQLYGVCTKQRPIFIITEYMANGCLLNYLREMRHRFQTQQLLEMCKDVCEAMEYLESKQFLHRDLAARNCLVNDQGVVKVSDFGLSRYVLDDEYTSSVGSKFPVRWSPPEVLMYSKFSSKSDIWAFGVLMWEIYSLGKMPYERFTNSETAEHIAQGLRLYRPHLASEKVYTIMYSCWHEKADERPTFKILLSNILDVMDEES
# Sequence of Receptor tyrosine-protein kinase erbB-4 (Q15303 whole entry): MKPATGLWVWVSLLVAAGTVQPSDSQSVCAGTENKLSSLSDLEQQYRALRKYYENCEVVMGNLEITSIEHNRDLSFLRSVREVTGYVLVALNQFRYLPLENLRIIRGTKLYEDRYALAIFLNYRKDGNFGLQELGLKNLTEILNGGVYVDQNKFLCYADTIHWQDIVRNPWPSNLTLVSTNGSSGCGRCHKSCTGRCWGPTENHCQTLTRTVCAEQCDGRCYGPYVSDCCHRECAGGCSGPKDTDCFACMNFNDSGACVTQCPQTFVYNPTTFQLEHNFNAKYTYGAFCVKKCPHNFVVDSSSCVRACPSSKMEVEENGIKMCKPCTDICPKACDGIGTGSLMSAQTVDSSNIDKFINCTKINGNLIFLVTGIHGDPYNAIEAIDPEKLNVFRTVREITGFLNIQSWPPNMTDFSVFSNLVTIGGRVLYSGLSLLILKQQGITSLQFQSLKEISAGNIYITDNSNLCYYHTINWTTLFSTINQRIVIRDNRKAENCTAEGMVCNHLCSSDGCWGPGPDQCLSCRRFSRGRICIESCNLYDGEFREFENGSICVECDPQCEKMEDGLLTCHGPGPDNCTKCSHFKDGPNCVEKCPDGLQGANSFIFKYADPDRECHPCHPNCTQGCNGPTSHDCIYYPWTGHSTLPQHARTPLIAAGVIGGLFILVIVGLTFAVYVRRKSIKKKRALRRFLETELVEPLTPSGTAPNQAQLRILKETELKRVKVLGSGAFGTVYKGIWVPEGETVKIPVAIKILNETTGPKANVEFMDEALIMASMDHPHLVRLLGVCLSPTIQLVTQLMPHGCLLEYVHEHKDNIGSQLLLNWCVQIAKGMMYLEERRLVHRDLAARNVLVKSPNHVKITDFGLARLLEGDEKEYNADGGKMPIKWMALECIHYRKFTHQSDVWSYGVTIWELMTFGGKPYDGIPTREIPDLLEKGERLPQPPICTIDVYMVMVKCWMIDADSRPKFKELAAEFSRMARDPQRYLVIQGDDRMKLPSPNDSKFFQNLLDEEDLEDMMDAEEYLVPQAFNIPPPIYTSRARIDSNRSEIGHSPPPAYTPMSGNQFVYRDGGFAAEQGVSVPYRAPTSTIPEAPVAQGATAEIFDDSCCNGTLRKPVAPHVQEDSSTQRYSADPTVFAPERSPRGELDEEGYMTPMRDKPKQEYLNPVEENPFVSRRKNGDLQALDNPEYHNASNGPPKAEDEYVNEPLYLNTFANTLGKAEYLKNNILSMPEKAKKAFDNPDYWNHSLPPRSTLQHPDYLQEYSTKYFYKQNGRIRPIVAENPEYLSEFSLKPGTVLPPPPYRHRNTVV
# Sequence of Tyrosine-protein kinase ITK/TSK (Q08881 whole entry): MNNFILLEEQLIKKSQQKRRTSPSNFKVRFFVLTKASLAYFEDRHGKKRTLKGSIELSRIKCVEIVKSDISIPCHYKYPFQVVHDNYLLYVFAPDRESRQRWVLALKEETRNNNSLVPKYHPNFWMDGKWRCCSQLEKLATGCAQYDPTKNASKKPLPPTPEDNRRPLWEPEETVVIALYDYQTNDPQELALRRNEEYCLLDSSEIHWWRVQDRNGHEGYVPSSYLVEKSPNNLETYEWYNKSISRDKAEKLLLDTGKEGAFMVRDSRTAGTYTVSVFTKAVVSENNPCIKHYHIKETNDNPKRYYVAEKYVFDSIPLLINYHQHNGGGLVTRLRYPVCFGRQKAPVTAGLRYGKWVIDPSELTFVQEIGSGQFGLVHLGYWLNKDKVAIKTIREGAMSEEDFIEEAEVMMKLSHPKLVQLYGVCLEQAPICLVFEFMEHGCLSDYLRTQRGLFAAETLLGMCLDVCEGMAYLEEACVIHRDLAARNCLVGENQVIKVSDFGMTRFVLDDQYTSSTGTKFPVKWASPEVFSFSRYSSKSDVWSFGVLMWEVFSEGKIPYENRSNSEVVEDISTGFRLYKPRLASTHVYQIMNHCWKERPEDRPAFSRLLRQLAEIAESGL
# Sequence of Tyrosine-protein kinase Blk (P51451 whole entry): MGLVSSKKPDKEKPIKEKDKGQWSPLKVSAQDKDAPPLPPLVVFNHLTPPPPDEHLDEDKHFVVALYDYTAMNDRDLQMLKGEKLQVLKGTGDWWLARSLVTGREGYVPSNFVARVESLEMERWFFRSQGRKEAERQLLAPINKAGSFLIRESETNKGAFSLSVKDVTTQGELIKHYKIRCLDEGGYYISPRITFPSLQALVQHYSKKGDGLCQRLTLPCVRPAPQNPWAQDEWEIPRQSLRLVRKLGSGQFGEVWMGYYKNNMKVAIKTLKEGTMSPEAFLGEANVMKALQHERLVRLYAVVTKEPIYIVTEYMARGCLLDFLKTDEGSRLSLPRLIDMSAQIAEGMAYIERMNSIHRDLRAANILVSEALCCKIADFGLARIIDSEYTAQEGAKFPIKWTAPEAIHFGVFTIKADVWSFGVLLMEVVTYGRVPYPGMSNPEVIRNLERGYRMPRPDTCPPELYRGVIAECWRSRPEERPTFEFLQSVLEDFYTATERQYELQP
# Sequence of Tyrosine-protein kinase Tec (P42680 whole entry): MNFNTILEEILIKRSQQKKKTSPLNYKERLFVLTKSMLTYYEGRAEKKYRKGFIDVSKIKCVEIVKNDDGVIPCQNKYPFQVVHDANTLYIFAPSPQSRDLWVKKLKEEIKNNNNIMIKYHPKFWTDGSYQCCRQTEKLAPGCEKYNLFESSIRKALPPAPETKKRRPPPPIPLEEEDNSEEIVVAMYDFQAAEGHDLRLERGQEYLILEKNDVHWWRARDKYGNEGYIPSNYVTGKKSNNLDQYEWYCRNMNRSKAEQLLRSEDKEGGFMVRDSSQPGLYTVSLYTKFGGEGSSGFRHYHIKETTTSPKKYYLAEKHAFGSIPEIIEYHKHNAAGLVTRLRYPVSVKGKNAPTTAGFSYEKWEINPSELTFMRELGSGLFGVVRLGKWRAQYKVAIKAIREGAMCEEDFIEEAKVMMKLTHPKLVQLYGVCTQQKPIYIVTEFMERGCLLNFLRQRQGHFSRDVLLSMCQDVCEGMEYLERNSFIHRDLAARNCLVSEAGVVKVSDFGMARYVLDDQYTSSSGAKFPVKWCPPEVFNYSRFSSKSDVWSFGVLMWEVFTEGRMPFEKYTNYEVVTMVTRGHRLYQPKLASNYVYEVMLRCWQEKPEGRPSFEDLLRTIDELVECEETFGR
# Sequence of Receptor tyrosine-protein kinase erbB-2 (P04626 whole entry): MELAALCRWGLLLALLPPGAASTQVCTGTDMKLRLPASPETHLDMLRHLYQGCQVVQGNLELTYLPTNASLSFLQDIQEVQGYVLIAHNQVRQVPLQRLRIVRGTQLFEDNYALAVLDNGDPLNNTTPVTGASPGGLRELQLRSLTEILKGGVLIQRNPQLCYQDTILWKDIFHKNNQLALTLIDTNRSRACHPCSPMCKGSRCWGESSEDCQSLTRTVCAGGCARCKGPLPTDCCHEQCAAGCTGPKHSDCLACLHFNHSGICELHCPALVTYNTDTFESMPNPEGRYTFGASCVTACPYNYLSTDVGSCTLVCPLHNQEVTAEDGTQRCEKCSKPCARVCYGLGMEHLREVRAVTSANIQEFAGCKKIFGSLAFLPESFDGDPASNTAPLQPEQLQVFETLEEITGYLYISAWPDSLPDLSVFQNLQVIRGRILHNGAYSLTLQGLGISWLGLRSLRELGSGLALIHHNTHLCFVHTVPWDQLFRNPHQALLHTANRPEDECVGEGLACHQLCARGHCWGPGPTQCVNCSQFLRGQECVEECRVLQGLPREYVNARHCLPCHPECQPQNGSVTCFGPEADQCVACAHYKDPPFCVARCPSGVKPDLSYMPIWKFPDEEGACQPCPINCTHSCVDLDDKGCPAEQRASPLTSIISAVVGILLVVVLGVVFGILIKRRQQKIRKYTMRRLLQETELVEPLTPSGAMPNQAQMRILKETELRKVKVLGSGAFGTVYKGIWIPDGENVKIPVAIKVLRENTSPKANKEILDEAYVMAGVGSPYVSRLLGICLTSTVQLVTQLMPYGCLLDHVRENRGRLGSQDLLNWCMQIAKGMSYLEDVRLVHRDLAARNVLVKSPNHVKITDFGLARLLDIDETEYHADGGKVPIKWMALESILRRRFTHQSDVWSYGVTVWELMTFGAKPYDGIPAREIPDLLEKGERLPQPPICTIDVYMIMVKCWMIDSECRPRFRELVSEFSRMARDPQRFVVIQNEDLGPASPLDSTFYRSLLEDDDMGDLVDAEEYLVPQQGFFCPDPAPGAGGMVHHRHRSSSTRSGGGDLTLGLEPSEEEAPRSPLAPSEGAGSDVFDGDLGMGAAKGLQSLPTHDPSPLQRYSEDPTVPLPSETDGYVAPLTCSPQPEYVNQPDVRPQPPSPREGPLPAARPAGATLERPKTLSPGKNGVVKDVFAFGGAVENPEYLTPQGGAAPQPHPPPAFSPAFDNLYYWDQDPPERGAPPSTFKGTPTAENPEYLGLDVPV
compound,measurement,setting,value
C=CC(=O)NCC(=O)Nc1cccc(Nc2ncc(NC(=O)c3cc(NC(=O)c4cccc(C(F)(F)F)c4)ccc3C)cn2)c1,IC50,[1],3.3 nM
same,GI50,[2],40 nM
same,IC50,[3],1.4 nM
same,"remaining at 24 h, 1 µM",[4],99%
same,IC50,[5],13 nM
same,Activity,[6],Active
same,half-life,[7],35.4 min
same,IC50,[8],7 nM
same,IC50,[9],> 30000 nM
same,IC50,[10],4.2 nM
same,half-life,[11],36 min
same,inhibition,[12],Active
same,solubility,[13],2.23 µM
same,IC50,[14],13 nM
same,GI50,[15],29 nM
same,microsomal CLint,[16],28.1 µL/min/mg
same,GI50,[17],8 nM
same,GI50,[18],43 nM
same,Vd,[19],0.13 L/kg
same,clearance,[20],11.5 mL/min/kg
same,IC50,[21],6.3 nM
same,IC50,[22],< 4.4 nM
same,CLH,[23],49.8 mL/min/kg
same,IC50,[24],6370 nM
same,IC50,[25],7 nM
same,IC50,[26],0.71 nM
